Screening results as filed in PubChem BioAssay.
Most compounds without a hit are left out; they make up all but 1.5% or so of the library.
CXCR6 inh: inhibitors of human CXCR6 receptor; AID 602244; O00574; CHO-K1 PathHunter CXCR6 beta-arrestin, luminescence; inhibition, % at 20 µM; 360,000 tested, 0.36% active; in the data active = inhibition above about 34%, passing the limit was not always enough;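 note: antagonist mode with CXCL16 agonist at 10 nM final; 0% = 10 nM CXCL16 with DMSO and 100% = unstimulated wells without agonist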
APJ antag: APJ receptor antagonism | 330,000 tested, 0.32% active | CHO-K1 APJ beta-arrestin complementation, luminescence | inhibition, % at 20 µM;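 active = inhibition above about 40% at 20 µM, limit read from the data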;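 note: cells challenged with 10 nM apelin-13 agonist together with compound; plate controls were apelin-13 plus DMSO wells for no effect and DMSO wells lacking apelin-13 for full effect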
Target sequence (P35414 whole entry, looked up): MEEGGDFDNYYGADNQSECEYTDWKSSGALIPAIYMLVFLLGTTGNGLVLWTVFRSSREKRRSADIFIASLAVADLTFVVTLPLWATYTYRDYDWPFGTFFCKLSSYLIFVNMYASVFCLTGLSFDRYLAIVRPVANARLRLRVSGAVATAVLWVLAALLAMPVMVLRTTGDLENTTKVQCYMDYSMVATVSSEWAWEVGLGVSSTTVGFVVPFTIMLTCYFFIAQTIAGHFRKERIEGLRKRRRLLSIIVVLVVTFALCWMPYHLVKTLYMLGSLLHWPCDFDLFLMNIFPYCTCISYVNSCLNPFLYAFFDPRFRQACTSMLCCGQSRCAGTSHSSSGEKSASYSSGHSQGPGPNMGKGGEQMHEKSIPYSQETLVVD
APJ agonist: APJ receptor agonism. CHO-K1 APJ PathHunter beta-arrestin, luminescence; 0% DMSO wells, 100% apelin. activation, % at 20 µM. 330,000 tested, 0.11% active. AID 2520;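 active = activation more than six SD over the plate average, tested at 20 µM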;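 note: 0% = DMSO alone and 100% = apelin-13 at 10 nM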
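Test system: CHO-K1 APJ beta-arrestin complementation cell line. Amount: cell density 1000 per well. Controls: DMSO negative, 10 nM Apelin-13 positive. Signal: luminescent beta-gal fragment complementation, chemiluminescent substrate. Read-out basis: agonist-driven arrestin binding to APJ. Timing: compound stimulation 90 min at 25 °C, detection 60 min.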
EBI2 block: antagonists of human EBI2 receptor | EBI2 beta-arrestin recruitment, luminescence, 7a,25-OHC stimulated | inhibition, % at 5 µM | 360,000 tested, 0.81% active | AID 651636; in the data active = inhibition above about 38%;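 note: enzyme fragment complementation signal reports receptor beta-arrestin coupling in cells; 0% = agonist plus DMSO wells and 100% = wells without agonist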
CCR6 antagonist: antagonists of human CCR6 receptor; AID 493098; P51684; inhibition, % at 20 µM; 340,000 tested, 0.49% active; CHO-K1 CCR6 PathHunter beta-arrestin, luminescence, CCL20-stimulated;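 active = compounds whose inhibition of the agonist-driven luminescence signal at 20 µM reaches about 50%, limit read from the data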;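 note: cells stimulated with CCL20 at 14 nM final; plate controls were DMSO with CCL20 for no effect and DMSO without agonist for full effect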
APJ antag conf: APJ receptor antagonism confirmation; 950 tested, 66% active; APJ beta-arrestin recruitment, luminescence, antagonist mode; inhibition, % at 20 µM; AID 2766; shares compounds with APJ antag; in the data active = inhibition above about 50%
* marks the source's active call; other numbers are inactive results; x = no result shown.

SMILES	CXCR6 inh	APJ antag	APJ agonist	EBI2 block	CCR6 antagonist	APJ antag conf
O=C(N/C(=C/c1ccc(Cl)cc1)c1nc2ccccc2[nH]1)c1ccco1	-2	8	0	0	6	x
COC(=O)c1ccc2nc(-c3cccc(Cl)c3)c(Cc3ccsc3)n2c1	10	x	x	13	x	x
CC1=C/C(=C(/c2ccc(O)c(C)c2)c2ccccc2S(=O)(=O)O)C=CC1=O	41*	46*	-9	5	55*	59*
COc1ccc(CC(N)c2csc(Nc3nncc4ccccc34)n2)cc1 (stereo unspecified)	-20	x	x	-16	x	x
N#Cc1cnn2c3c(cnc12)C(=O)N1CCc2ccccc2C1C3 (stereo unspecified)	12	48*	-6	9	29	29
Cc1ccc(S(=O)(=O)N2C(=O)CCC2C(=O)O/N=C(\N)c2ccccc2)cc1 (stereo unspecified)	-3	-37	12	5	-6	x
CC1(C(=O)Nc2ccc3c(c2)OCCO3)CCC(=O)N1C1CCN(Cc2ccccc2)CC1 (stereo unspecified)	-2	x	x	0	x	x
O=S1(=O)Nc2c(ccc3cccnc23)-c2ccccc21	42*	53*	-11	37	61*	43
CCCOc1ccc(C(=O)NNC(=S)NC(=O)CC)cc1	48*	54*	-9	-2	78*	94*
Cc1ccc(S(=O)(=O)C[C@@H]2OC[C@H](C(C)C)N2S(=O)(=O)c2ccc(C)cc2)cc1	x	x	x	4	x	x
CCOC(=O)c1c(NC(=O)c2ccn(CC)n2)sc2c1CCC2	6	4	-2	-3	12	x
Cn1c(NC(=S)Nc2ccccc2)nc2ccccc21	-10	41*	-4	7	-19	14
CC(=O)c1c(N2CCN(C)CC2)[nH]c(-c2ccccc2)nc1=S	6	14	-4	-9	-1	x
O=C(NN1CCCCC1)NN1CCCCC1	-7	x	x	0	x	x
COc1ccc(NC(=O)C2CCCNC2=O)cc1 (stereo unspecified)	3	-3	-1	-9	-1	x
CCNc1sc(C(=O)OCC)c(N)c1C#N	-7	10	-4	-9	1	x
c1ccc(CNc2nc(-c3ccccc3)nc3ccccc23)cc1	-8	14	-2	-21	6	x
Oc1ccccc1/C=N/Nc1cc(N2CCCC2)nc(N2CCCC2)n1	16	42*	-3	28	35	42
CCOc1ccccc1CNC(=O)C1CCCN(c2nnc(C)c3c(C)n(-c4ccccc4)nc23)C1 (stereo unspecified)	8	-1	0	-15	-19	x
c1ccc(NNC2=NCCS2)cc1	34	46*	-12	39	41	43
CCc1nc2c(OCCn3cccc3)cccn2c1N(C=O)Cc1ccccc1	4	x	x	-13	x	x
Oc1c(C=Nc2cccc3cccnc23)sc2ccccc12	x	92*	-30	x	x	143*
OCCN1C[C@H](O)[C@@H](O)[C@H](O)[C@H]1CO	x	43*	-12	x	x	65*
Cc1ccc(S(=O)(=O)Nc2ccccc2)cc1[N+](=O)[O-]	-1	x	x	8	15	x
Nc1[nH]n2c(=O)cc(-c3ccccc3)nc2c1N=Nc1ccc(S(N)(=O)=O)cc1	22	42*	-7	12	51*	65*
SMILES	CXCR6 inh	APJ antag	APJ agonist	EBI2 block	CCR6 antagonist	APJ antag conf
COc1ccc(-c2c3c(nc4sc(C(=O)Nc5cc(C)on5)c(N)c24)CCC3)cc1	10	55*	-17	25	9	30
O=C1C=C(c2cc3ccccc3o2)C[C@@H](c2ccc(F)cc2)C1	-7	12	-3	26	26	x
O=C(O)c1ccc(-n2nc(C(F)(F)F)c3c2CCCC3)cc1	4	1	-4	-1	3	x
CC(C)C[C@H]1CN([C@@H](Cc2ccccc2)CN2CCC[C@H]2CN2C(=O)C(=O)NC[C@@H]2Cc2ccccc2)C(=O)C(=O)N1CCc1ccccc1	0	x	x	-3	x	x
Cc1onc(-c2ccccc2Cl)c1C(=O)Nc1ccc(-c2nnc3n2CCCCC3)cc1	6	12	1	-4	-9	x
Nc1nnc(SCC(=O)Nc2ccc(Cl)c(C(=O)O)c2)s1	-22	46*	-4	0	-2	35
CC(=O)c1sc(NS(=O)(=O)c2ccc(C)cc2)nc1C	1	53*	-2	-4	-1	23
CC1Nc2ncnc(N3CCN(c4ccccn4)CC3)c2N(Cc2ccccc2)C1=O (stereo unspecified)	68*	65*	-20	45*	79*	110*
COc1ccc(S(=O)(=O)N2CCCN(CC(=O)Nc3ccc(OC)c(Cl)c3)CC2)cc1	-18	7	1	21	3	x
Cc1cccc(C)c1-n1nnnc1C(c1ccnc2ccccc12)N(Cc1ccccc1)Cc1ccccc1 (stereo unspecified)	13	x	x	31	x	x
CN(C)c1ccc(/C=C2\N=C(c3ccc(Cl)c([N+](=O)[O-])c3)NC2=O)cc1	45*	52*	-10	37	63*	104*
CCOc1ccc(N=C2C(=O)Nc3ccc(C)c(Br)c32)cc1	73*	79*	-15	11	102*	146*
CC(C)(C)NC(=O)C(c1cccs1)N(C(=O)c1csnn1)c1ccccc1F (stereo unspecified)	-2	9	-4	5	7	x
CC1(C)CSC(=NCc2ccccc2)N1C(=O)c1cccc([N+](=O)[O-])c1	-5	6	-1	-5	1	x
N#C/C(=N/Nc1ccccc1[N+](=O)[O-])C(N)=S	18	40*	-9	-3	36	105*
COc1ccc(-c2nc(N)nc(C(F)(F)F)c2-c2ccccc2OC)c(O)c1	1	0	2	8	-6	x
Cn1c(=O)n(CC(=O)NC2CCCCC2)c(=O)c2ccccc21	-6	-2	-5	-1	-1	x
CCOC(=O)C1=NNC(C(=O)c2ccc(Cl)cc2)C1c1ccccc1 (stereo unspecified)	9	49*	-11	15	41	75*
C/C(=N\NC(=O)C1CCCN(S(=O)(=O)c2ccccc2)C1)c1ccncc1 (stereo unspecified)	-9	-8	-2	-10	3	x
CC1=NN(c2ccc(C)cc2)C(=O)/C1=C/c1ccc(-c2cc([N+](=O)[O-])ccc2O)o1	42*	47*	-5	7	72*	93*
CC(C)CCN(C(=O)CCCSc1nc2ccccc2[nH]1)c1c(N)n(Cc2ccccc2)c(=O)[nH]c1=O	4	18	11	3	12	x
NNc1nc(-c2ccccc2)cc(-c2ccc(Br)cc2)n1	12	73*	-13	22	37	105*
